Test results: ChEMBL document CHEMBL1649119, “Daptomycin pharmacokinetics in adult oncology patients with neutropenic fever” (Antimicrob Agents Chemother, 2009)
Values after ≈ are worked out from the molar mass of the structure shown.

Legend:
[1] = Apparent volume of distribution during terminal phase in healthy human subjects at 12 mg/kg, iv administered as 30 mins infusion every 24 hrs measured on day 14; type: ADME, organism-based; design: dose 12 mg/kg, route intravenous; settings: in vivo
[2] = Unbound fraction in healthy human plasma at 8 mg/kg, iv administered as 30 mins infusion every 24 hrs measured on day 14; type: ADME, organism-based; design: dose 8 mg/kg, route intravenous
[3] = AUC ( 0 to infinity) in cancer patient with neutropenic fever at 6 mg/kg, iv administered as 30 mins infusion every 24 hrs; type: ADME, organism-based; design: time infinity, dose 6 mg/kg, route intravenous; settings: human, plasma
Method in brief: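 Adult oncology patients with neutropenic fever (n = 29) received 6 mg/kg by total body weight as a 30-min IV infusion. Plasma was sampled predose, at end of infusion, and at 0.5, 1, 2, 4, 8, 12 and 24 h. Total drug was measured by validated HPLC (linear 1–100 μg/ml). Noncompartmental analysis: AUC0-24 by linear trapezoidal rule, plus last concentration/λz. Mean ± SD.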

[4] = tested on: Homo sapiens; test: Half life in cancer patient with neutropenic fever at 6 mg/kg, iv administered as 30 mins infusion every 24 hrs; type: ADME, organism-based; design: dose 6 mg/kg, route intravenous; settings: in vivo
Method in brief: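 Patients with neutropenic fever; 6 mg/kg by total body weight, 30-min IV infusion q24h. Plasma drawn predose, end of infusion, and 0.5, 1, 2, 4, 8, 12, 24 h after infusion start; total drug by validated HPLC (linear 1–100 μg/ml). Noncompartmental analysis; λz from terminal-phase regression, t1/2 = 0.693/λz.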

[5] = Plasma protein binding in human after 2 hrs; type: ADME, cell-free; settings: read-out: PPB (converted)
Method in brief: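 Neutropenic-fever oncology patients received 6 mg/kg IV daptomycin; serum was drawn 0.5, 2 and 8 h after the end of infusion. Free drug was obtained by ultrafiltration (30,000-MW cutoff) and quantified by HPLC against a saline-matrix curve of 0.25–100 μg/ml, with total plasma drug also measured. Percent bound was (total − free)/total × 100; results are given as mean ± SD.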

[6] = tested on: Enterococcus; test: Antimicrobial activity against Enterococcus; type: functional
[7] = Apparent volume of distribution during terminal phase in healthy human at 8 mg/kg, iv administered as 30 mins infusion every 24 hrs measured on day 14; type: ADME, organism-based; design: dose 8 mg/kg, route intravenous; settings: in vivo
[8] = Cmax in healthy human at 6 mg/kg, iv administered as 30 mins infusion every 24 hrs measured on day 1; type: ADME, organism-based; design: dose 6 mg/kg, route intravenous; settings: in vivo
[9] = Renal clearance in healthy adult human at 6 mg/kg, iv administered as single dose 30 mins infusion; type: ADME, organism-based, Kidney; design: dose 6 mg/kg, route intravenous; settings: in vivo, read-out: CL_renal (converted)
[10] = Renal clearance in adult human with hepatic impairment at 6 mg/kg, iv administered as single dose 30 mins infusion; type: ADME, organism-based, Kidney; design: dose 6 mg/kg, route intravenous; settings: in vivo, read-out: CL_renal (converted)
[11] = Renal clearance in moderately obese adult human at 4 mg/kg, iv administered as single dose 30 mins infusion; type: ADME, organism-based, Kidney; design: dose 4 mg/kg, route intravenous; settings: in vivo, read-out: CL_renal (converted)
[12] = Half life in young healthy human at 4 mg/kg, iv administered as single dose 30 mins infusion; type: ADME, organism-based; design: dose 4 mg/kg, route intravenous; settings: in vivo
[13] = Half life in healthy human at 4 mg/kg, iv administered as single dose 30 mins infusion; type: ADME, organism-based; design: dose 4 mg/kg, route intravenous; settings: in vivo
[14] = AUC (0 to infinity) in moderately obese adult human at 4 mg/kg, iv administered as single dose 30 mins infusion; type: ADME, organism-based; design: time infinity, dose 4 mg/kg, route intravenous; settings: plasma
[15] = AUC (0 to infinity) in healthy human subjects at 8 mg/kg, iv administered as 30 mins infusion every 24 hrs measured on day 4; type: ADME, organism-based; design: dose 8 mg/kg, route intravenous, time infinity; settings: plasma
[16] = AUC (0 to infinity) in healthy human subjects at 8 mg/kg, iv administered as 30 mins infusion every 24 hrs measured on day 1; type: ADME, organism-based; design: time infinity, dose 8 mg/kg, route intravenous; settings: plasma
[17] = AUC (0 to infinity) in healthy human at 8 mg/kg, iv administered as 30 mins infusion every 24 hrs measured on day 14; type: ADME, organism-based; design: time infinity, dose 8 mg/kg, route intravenous; settings: plasma
[18] = AUC (0 to infinity) in healthy human at 6 mg/kg, iv administered as 30 mins infusion every 24 hrs measured on day 7; type: ADME, organism-based; design: time infinity, dose 6 mg/kg, route intravenous; settings: plasma
[19] = AUC (0 to infinity) in healthy human at 4 mg/kg, iv administered as 30 mins infusion every 24 hrs measured on day 1; type: ADME, organism-based; design: time infinity, dose 4 mg/kg, route intravenous; settings: plasma
[20] = Cmax in healthy human subjects at 10 mg/kg, iv administered as 30 mins infusion every 24 hrs measured on day 1; type: ADME, organism-based; design: dose 10 mg/kg, route intravenous; settings: in vivo
[21] = Cmax in healthy human at 8 mg/kg, iv administered as 30 mins infusion every 24 hrs measured on day 7; type: ADME, organism-based; design: dose 8 mg/kg, route intravenous; settings: in vivo
[22] = Cmax in healthy human at 4 mg/kg, iv administered as 30 mins infusion every 24 hrs measured on day 7; type: ADME, organism-based; design: dose 4 mg/kg, route intravenous; settings: in vivo
[23] = Drug excretion in morbidly obese adult human urine assessed as unchanged drug at 4 mg/kg, iv administered as single dose 30 mins infusion; type: ADME, organism-based; design: dose 4 mg/kg, route intravenous; settings: read-out: Drug uptake
[24] = Drug excretion in nonobese adult human urine assessed as unchanged drug at 4 mg/kg, iv administered as single dose 30 mins infusion; type: ADME, organism-based; design: dose 4 mg/kg, route intravenous; settings: read-out: Drug uptake
[25] = Drug excretion in healthy human urine assessed as unchanged drug at 4 mg/kg, iv administered as single dose 30 mins infusion; type: ADME, organism-based; design: dose 4 mg/kg, route intravenous; settings: read-out: Drug uptake
[26] = Mean residence time in healthy human at 4 mg/kg, iv administered as single dose 30 mins infusion; type: ADME, organism-based; design: dose 4 mg/kg, route intravenous; settings: in vivo
[27] = Apparent volume of distribution in old healthy human at 4 mg/kg, iv administered as single dose 30 mins infusion; type: ADME, organism-based; design: dose 4 mg/kg, route intravenous; settings: in vivo
[28] = tested on: Homo sapiens; test: Apparent volume of distribution in healthy human at 4 mg/kg, iv administered as single dose 30 mins infusion; type: ADME, organism-based; design: dose 4 mg/kg, route intravenous; settings: in vivo, 0.5 h
[29] = Volume of distribution at steady state in nonobese human subjects at 4 mg/kg, iv administered as single dose 30 mins infusion; type: ADME, organism-based; design: dose 4 mg/kg, route intravenous; settings: in vivo, read-out: Vdss
[30] = Volume of distribution at steady state in morbidly obese human at 4 mg/kg, iv administered as single dose 30 mins infusion; type: ADME, organism-based; design: dose 4 mg/kg, route intravenous; settings: in vivo, read-out: Vdss
[31] = Volume of distribution at steady state in moderately obese adult human at 4 mg/kg, iv administered as single dose 30 mins infusion; type: ADME, organism-based; design: dose 4 mg/kg, route intravenous; settings: in vivo, read-out: Vdss
[32] = Clearance in adult human with hepatic impairment at 6 mg/kg, iv administered as single dose 30 mins infusion; type: ADME, organism-based, Liver; design: dose 6 mg/kg, route intravenous; settings: in vivo
[33] = Half life in healthy adult human at 6 mg/kg, iv administered as single dose 30 mins infusion; type: ADME, organism-based; design: dose 6 mg/kg, route intravenous; settings: in vivo
[34] = Apparent volume of distribution during terminal phase in healthy human at 4 mg/kg, iv administered as 30 mins infusion every 24 hrs measured on day 1; type: ADME, organism-based; design: dose 4 mg/kg, route intravenous; settings: in vivo
[35] = Clearance in healthy human subjects at 8 mg/kg, iv administered as 30 mins infusion every 24 hrs measured on day 4; type: ADME, organism-based; design: dose 8 mg/kg, route intravenous; settings: in vivo
[36] = Clearance in healthy human subjects at 10 mg/kg, iv administered as 30 mins infusion every 24 hrs measured on day 1; type: ADME, organism-based; design: dose 10 mg/kg, route intravenous; settings: in vivo
[37] = Half life in healthy human subjects at 12 mg/kg, iv administered as 30 mins infusion every 24 hrs measured on day 4; type: ADME, organism-based; design: dose 12 mg/kg, route intravenous; settings: in vivo
[38] = Half life in healthy human subjects at 6 mg/kg, iv administered as 30 mins infusion every 24 hrs measured on day 1; type: ADME, organism-based; design: dose 6 mg/kg, route intravenous; settings: in vivo
[39] = Half life in healthy human at 8 mg/kg, iv administered as 30 mins infusion every 24 hrs measured on day 14; type: ADME, organism-based; design: dose 8 mg/kg, route intravenous; settings: in vivo
[40] = Half life in healthy human at 6 mg/kg, iv administered as 30 mins infusion every 24 hrs measured on day 7; type: ADME, organism-based; design: dose 6 mg/kg, route intravenous; settings: in vivo
[41] = AUC (0 to tau) in healthy human subjects at 6 mg/kg, iv administered as 30 mins infusion every 24 hrs measured on days 1-3; type: ADME, organism-based; design: dose 6 mg/kg, route intravenous; settings: plasma

Q: What does the source list for `CCCCCCCCCC(=O)N[C@@H](Cc1c[nH]c2ccccc12)C(=O)N[C@H](CC(N)=O)C(=O)N[C@@H](CC(=O)O)C(=O)N[C@@H]1C(=O)NCC(=O)N[C@@H](CCCN)C(=O)N[C@@H](CC(=O)O)C(=O)N[C@H](C)C(=O)N[C@@H](CC(=O)O)C(=O)NCC(=O)N[C@H](CO)C(=O)N[C@@H]([C@H](C)CC(=O)O)C(=O)N[C@@H](CC(=O)c2ccccc2N)C(=O)O[C@@H]1C`?
A: Vd [1]: 0.0992 L/kg; fraction unbound at 14 day [2]: 0.09; AUC(0-inf) [3]: 427 µg·h/mL; t1/2 [4]: 8.75 h; fraction unbound at 2 h [5]: 0.063; MIC90 [6]: 2 µg/mL (≈ 1.23 µM); Vd [7]: 0.095 L/kg; Cmax [8]: 86.4 µg/mL; CL renal at 0.5 h [9]: 0.064 mL/min/kg; CL renal at 0.5 h [10]: 0.0608 mL/min/kg; CL renal at 0.5 h [11]: 0.156 mL/min/kg; half-life [12]: 6.79 h; half-life [13]: 7.74 h; AUC(0-inf) [14]: 421 µg·h/mL; AUC(0-inf) [15]: 858 µg·h/mL; AUC(0-inf) [16]: 773 µg·h/mL; AUC(0-inf) [17]: 1090 µg·h/mL; AUC(0-inf) [18]: 747 µg·h/mL; AUC(0-inf) [19]: 425 µg·h/mL; Cmax [20]: 130 µg/mL; Cmax [21]: 133 µg/mL; Cmax [22]: 57.8 µg/mL; dose excreted at 0.5 h [23]: 42.7%; dose excreted at 0.5 h [24]: 52.3%; dose excreted at 0.5 h [25]: 59.7%; MRT [26]: 10.9 h; Vd [27]: 0.17 L/kg; Vd [28]: 6350 mL; Vd [29]: 0.13 L/kg; Vd [30]: 0.09 L/kg; Vd [31]: 0.15 L/kg; clearance [32]: 0.118 mL/min/kg; half-life [33]: 8.06 h; Vd [34]: 0.101 L/kg; clearance [35]: 0.15 mL/min/kg; clearance [36]: 0.165 mL/min/kg; half-life [37]: 7.7 h; half-life [38]: 7.5 h; half-life [39]: 8.9 h; half-life [40]: 8.9 h; AUC tau [41]: 645 µg·h/mL
